Data from ChEMBL document CHEMBL1667822, “Selective antagonists of mouse trace amine-associated receptor 1 (mTAAR1): discovery of EPPTB (RO5212773)” (Bioorg Med Chem Lett, 2011).

Columns and labels:
[1] = biological target: T1, Trace amine-associated receptor 1 (Mus musculus, UniProt Q923Y8); assay: Inhibition of mouse TAAR1
[2] = biological target: T1, Trace amine-associated receptor 1; assay: Antagonist activity at mouse TAAR1 assessed as reversal of endogenous beta-PEA effect; assay type: functional
Procedure, shortened: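 Mouse TAAR1 antagonist dose–response run as an in vitro cAMP functional assay. Efficacy is the reversal of the effect of the endogenous agonist β-PEA, with 100% efficacy defined as 0% min% stim. Values are averages of at least two independent experiments.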

[3] = biological target: Trace amine-associated receptor 1 (Mus musculus) (UniProt Q923Y8); assay: Antagonist activity at mouse TAAR1 assessed as residual stimulation by in vitro cAMP functional assay relative to control; set-up: concentration or dose not given beside the values
Procedure, shortened: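 Mouse TAAR1 in vitro cAMP functional assay using the endogenous agonist β-PEA. The read-out is the residual β-PEA stimulation remaining at the maximum test-compound concentration. Values are averages of at least two independent experiments.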

[4] = Intrinsic clearance in mouse liver microsomes measured per mg of protein; assay type: ADME, Microsome
Procedure, shortened: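 Intrinsic clearance from in vitro incubation of compound with mouse liver microsomes, expressed per mg microsomal protein.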

[5] = Lipophilicity, log D of the compound; assay type: physicochemical; settings: octanol/water
Liver microsomes = assay: Intrinsic clearance in human liver microsomes measured per mg of protein; assay type: ADME, Microsome
Procedure, shortened: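 In vitro incubation with human liver microsomes. Intrinsic clearance is expressed per mg microsomal protein per minute.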

[6] = Aqueous solubility of the compound; assay type: physicochemical; settings: buffer
[7] = biological target: T2, Trace amine-associated receptor 1 (Homo sapiens, UniProt Q96RJ0); assay: Inhibition of human TAAR1
T2 sequence (Q96RJ0 whole entry): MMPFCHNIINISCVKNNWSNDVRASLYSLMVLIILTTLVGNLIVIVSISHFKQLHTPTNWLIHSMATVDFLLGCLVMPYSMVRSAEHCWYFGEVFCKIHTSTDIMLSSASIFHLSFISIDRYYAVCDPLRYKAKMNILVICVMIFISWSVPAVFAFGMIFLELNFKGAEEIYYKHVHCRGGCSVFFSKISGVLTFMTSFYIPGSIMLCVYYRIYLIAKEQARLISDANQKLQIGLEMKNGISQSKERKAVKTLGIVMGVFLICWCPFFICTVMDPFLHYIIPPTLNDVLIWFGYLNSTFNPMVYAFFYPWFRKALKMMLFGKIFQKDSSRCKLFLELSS
Procedure, shortened: (§1)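 In vitro cAMP functional assay with antagonism read as reversal of the response to the endogenous agonist beta-PEA. Efficacy was scaled so that 100% equals 0% minimum stimulation. Residual beta-PEA stimulation was taken at the highest test-compound concentration. Values are means of at least two independent experiments, with duplicates typically within a twofold margin.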

[8] = biological target: T2, Trace amine-associated receptor 1; assay: Antagonist activity at human TAAR1 assessed as reversal of endogenous beta-PEA effect; assay type: functional; procedure, shortened: as §1
[9] = biological target: Trace amine-associated receptor 1 (Rattus norvegicus, UniProt Q923Y9); assay: Inhibition of rat TAAR1; procedure, shortened: as §1
Sequence of Trace amine-associated receptor 1 (Rattus norvegicus, UniProt Q923Y9) (Q923Y9 whole entry): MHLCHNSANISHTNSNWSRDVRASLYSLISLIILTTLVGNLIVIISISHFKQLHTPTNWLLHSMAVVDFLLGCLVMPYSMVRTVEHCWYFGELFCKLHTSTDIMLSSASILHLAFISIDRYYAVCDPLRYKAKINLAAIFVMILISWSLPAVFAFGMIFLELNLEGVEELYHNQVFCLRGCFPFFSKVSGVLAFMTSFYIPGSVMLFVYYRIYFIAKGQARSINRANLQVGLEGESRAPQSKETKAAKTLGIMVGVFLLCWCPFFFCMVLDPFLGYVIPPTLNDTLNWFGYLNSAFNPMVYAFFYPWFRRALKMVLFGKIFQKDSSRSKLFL

T1 sequence (Q923Y8 whole entry): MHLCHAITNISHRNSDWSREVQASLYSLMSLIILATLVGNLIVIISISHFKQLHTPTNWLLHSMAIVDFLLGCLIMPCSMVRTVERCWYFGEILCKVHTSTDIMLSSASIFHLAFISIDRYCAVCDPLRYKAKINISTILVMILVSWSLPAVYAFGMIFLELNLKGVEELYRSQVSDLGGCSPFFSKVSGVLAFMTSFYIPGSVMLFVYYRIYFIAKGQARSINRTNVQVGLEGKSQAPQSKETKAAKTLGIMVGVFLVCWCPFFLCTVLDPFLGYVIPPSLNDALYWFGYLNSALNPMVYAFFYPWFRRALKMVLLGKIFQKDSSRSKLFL
Sequence of Trace amine-associated receptor 1 (Mus musculus) (Q923Y8 whole entry): as above

Q: For `COc1cccc(NC(=O)c2ccc(F)c(C)c2)c1`, which Ki [1] is on record?
A: 1580 nM

Q: Which IC50 [2] does the source give for `O=C(Nc1cccc(OC(F)(F)C(F)F)c1)c1ccc(N2CCCC2)c(C(F)(F)F)c1` here?
A: 364 nM

Q: What about the Activity [3] of the same molecule?
A: 0%

Q: With `COc1cccc(NC(=O)c2cccc(S(C)(=O)=O)c2)c1` as the molecule, how does the Ki [1] read?
A: 6000 nM

Q: With `COc1cccc(NC(=O)c2ccc(Nc3ccccc3)c([N+](=O)[O-])c2)c1` as the molecule, how does the IC50 [2] read?
A: 175 nM

Q: What about the Activity [3] of the same molecule?
A: 0%

Q: Which Ki [1] does the source give for `COc1cccc(NC(=O)c2ccc(F)c(F)c2)c1` here?
A: 229 nM

Q: Which results are given for `COc1cccc(NC(=O)c2ccc(NCc3ccccc3)c([N+](=O)[O-])c2)c1`?
A: IC50 [2]: 14 nM; Activity [3]: 3%

Q: Which Ki [1] does the source give for `COc1cccc(NC(=O)c2ccc(F)c(OC(F)(F)F)c2)c1` here?
A: 138 nM

Q: Which results are given for `COc1cccc(NC(=O)c2ccc(NC(C)C)c([N+](=O)[O-])c2)c1`?
A: IC50 [2]: 142 nM; Activity [3]: 0%

Q: For `O=C(Nc1cccc(Cl)c1)c1ccc(N2CCCC2)c(C(F)(F)F)c1`, which IC50 [2] is on record?
A: 245 nM

Q: And the Activity [3]?
A: 0%

Q: Which results are given for `COc1cccc(NC(=O)c2ccc(N3CCCC3)c(C(F)(F)F)c2)c1`?
A: IC50 [2]: 67 nM; Activity [3]: 0%; clearance [4]: 341 µL/min/mg; Ki [1]: 3 nM

Q: Which logD [5] does the source give for `COc1cccc(NC(=O)c2ccc(N3CCC(C)CC3)c([N+](=O)[O-])c2)c1` here?
A: > 3

Q: What about the clearance (Liver microsomes) of the same molecule?
A: 154 µL/min/mg

Q: And the IC50 [2]?
A: 60 nM

Q: And the Activity [3]?
A: 0%

Q: What about the clearance [4] of the same molecule?
A: 396 µL/min/mg

Q: What about the solubility [6] of the same molecule?
A: < 1 µg/mL

Q: What about the Ki [7] of the same molecule?
A: > 20000 nM

Q: And the IC50 [8]?
A: 3790 nM

Q: Which IC50 [2] does the source give for `Cc1cccc(NC(=O)c2ccc(N3CCCC3)c(C(F)(F)F)c2)c1` here?
A: 70 nM

Q: And the Activity [3]?
A: 0%

Q: Which results are given for `COc1cccc(NC(=O)c2ccc(N3CCOCC3)c([N+](=O)[O-])c2)c1`?
A: logD [5]: 2.7; IC50 [2]: 79 nM; Activity [3]: 0%; clearance [4]: 18 µL/min/mg; Ki [1]: 103 nM

Q: Which clearance [4] does the source give for `COc1cccc(NC(=O)c2cnc(N3CCCC3)c(C(F)(F)F)c2)c1` here?
A: 321 µL/min/mg

Q: For `COc1cccc(NC(=O)c2ccc(N3CCCC3)c([N+](=O)[O-])c2)c1`, which IC50 [2] is on record?
A: 17 nM

Q: And the Activity [3]?
A: 0%

Q: For `O=C(Nc1cccc(F)c1)c1ccc(N2CCCC2)c(C(F)(F)F)c1`, which IC50 [2] is on record?
A: 20 nM

Q: And the Activity [3]?
A: 0%

Q: For `COc1cccc(NC(=O)c2ccc(Cl)c(Cl)c2)c1`, which Ki [1] is on record?
A: 25 nM

Q: With `CCc1cccc(NC(=O)c2ccc(N3CCCC3)c(C(F)(F)F)c2)c1` as the molecule, how does the IC50 [2] read?
A: 470 nM

Q: What about the Activity [3] of the same molecule?
A: 0%

Q: For `COc1cccc(NC(=O)c2ccc(F)c(C(C)=O)c2)c1`, which Ki [1] is on record?
A: 139 nM

Q: Which Ki [1] does the source give for `O=C(Nc1cccc(Oc2ccccc2)c1)c1ccc(N2CCCC2)c(C(F)(F)F)c1` here?
A: 82 nM

Q: With `O=C(Nc1cccc(OC(F)F)c1)c1ccc(N2CCCC2)c(C(F)(F)F)c1` as the molecule, how does the IC50 [2] read?
A: 187 nM

Q: And the Activity [3]?
A: 0%

Q: Which IC50 [2] does the source give for `COc1cccc(NC(=O)c2ccc(Cl)c([N+](=O)[O-])c2)c1` here?
A: 12 nM

Q: And the Activity [3]?
A: 0%

Q: With `COc1cccc(NC(=O)c2ccc(N3CCN(C)CC3)c([N+](=O)[O-])c2)c1` as the molecule, how does the Ki [1] read?
A: 164 nM

Q: With `CC(C)Oc1cccc(NC(=O)c2ccc(N3CCCC3)c(C(F)(F)F)c2)c1` as the molecule, how does the IC50 [2] read?
A: 27 nM

Q: What about the Activity [3] of the same molecule?
A: 0%

Q: And the Ki [1]?
A: 4 nM

Q: Which Ki [1] does the source give for `O=C(Nc1cccc(OC(F)(F)F)c1)c1ccc(N2CCCC2)c(C(F)(F)F)c1` here?
A: 101 nM

Q: With `COc1cccc(NC(=O)c2ccc(Br)c([N+](=O)[O-])c2)c1` as the molecule, how does the IC50 [2] read?
A: 43 nM

Q: And the Activity [3]?
A: 0%

Q: With `CCNc1ccc(C(=O)Nc2cccc(OC)c2)cc1[N+](=O)[O-]` as the molecule, how does the IC50 [2] read?
A: 75 nM

Q: And the Activity [3]?
A: 23%

Q: With `O=C(Nc1cccc(Br)c1)c1ccc(N2CCCC2)c(C(F)(F)F)c1` as the molecule, how does the IC50 [2] read?
A: 568 nM

Q: What about the Activity [3] of the same molecule?
A: 0%

Q: With `COc1cccc(NC(=O)c2ccc(F)c(C#N)c2)c1` as the molecule, how does the Ki [1] read?
A: 149 nM

Q: Which results are given for `CC(=O)c1cccc(NC(=O)c2ccc(N3CCCC3)c(C(F)(F)F)c2)c1`?
A: IC50 [2]: 120 nM; Activity [3]: 0%

Q: With `COc1cccc(NC(=O)c2ccc(F)c(S(N)(=O)=O)c2)c1` as the molecule, how does the Ki [1] read?
A: 7430 nM

Q: What does the source list for `COc1cccc(NC(=O)c2ccc(N3CCCCC3)c([N+](=O)[O-])c2)c1`?
A: IC50 [2]: 19 nM; Activity [3]: 0%

Q: With `COc1cccc(NC(=O)c2ccc(F)c(S(=O)(=O)N3CCCCC3)c2)c1` as the molecule, how does the Ki [1] read?
A: 694 nM

Q: Which IC50 [2] does the source give for `COc1cccc(NC(=O)c2cccc([N+](=O)[O-])c2)c1` here?
A: 665 nM

Q: What about the Activity [3] of the same molecule?
A: 0%

Q: And the Ki [1]?
A: 189 nM

Q: Which Ki [1] does the source give for `COc1cccc(NC(=O)c2ccc(N)c([N+](=O)[O-])c2)c1` here?
A: 1920 nM

Q: What does the source list for `COc1cccc(NC(=O)c2ccc(S(=O)(=O)N3CC(C)CC(C)C3)c(F)c2)c1` (racemic)?
A: clearance (Liver microsomes): 538 µL/min/mg; Ki [9]: 1390 nM; IC50 [2]: 6 nM; Activity [3]: 28%; clearance [4]: 1700 µL/min/mg; solubility [6]: < 1 µg/mL; Ki [7]: > 20000 nM; IC50 [8]: > 10000 nM; Ki [1]: 4 nM

Q: What does the source list for `COc1cccc(NC(=O)c2ccc(N3CCC3)c([N+](=O)[O-])c2)c1`?
A: IC50 [2]: 200 nM; Activity [3]: 9%

Q: For `COc1cccc(NC(=O)c2cnc(N3CCC(C)CC3)c(C(F)(F)F)c2)c1`, which logD [5] is on record?
A: > 4

Q: What about the clearance [4] of the same molecule?
A: 107 µL/min/mg

Q: What does the source list for `CCCNc1ccc(C(=O)Nc2cccc(OC)c2)cc1[N+](=O)[O-]`?
A: IC50 [2]: 13 nM; Activity [3]: 14%

Q: With `COc1cccc(NC(=O)c2ccc(-n3cccn3)c([N+](=O)[O-])c2)c1` as the molecule, how does the Ki [1] read?
A: 262 nM
